Reference: ChEMBL document CHEMBL1142697, “Beta-lactam screening by specific residues of the OmpF eyelet” (2005)

How the values were obtained:
Klebsiella aerogenes [1] = assay: Mean lysis diameter of Enterobacter aerogenes EA289 with D113A mutation by standard disk diffusion method on MH agar; assay type: functional
Procedure, shortened: (§1)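 Porin-deficient, β-lactamase-producing Enterobacter aerogenes EA289 carrying plasmid-borne wild-type OmpF, D113A or D121A. Grown in LB at 37 °C with gentle shaking, with kanamycin (50 µg/mL) or IPTG (1 mM); porin expression checked. Disk diffusion: 3 mL MH broth culture (10^7 bacteria/mL) spread on MH agar, antibiotic disks applied, inhibition diameter (mm) after 24 h at 37 °C. Mean of 3–5 experiments, versus the wild-type OmpF strain.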

Klebsiella aerogenes [2] = assay: Mean lysis diameter of porin deficient Enterobacter aerogenes EA289 by standard disk diffusion method on MH agar; assay type: functional
Procedure, shortened: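 Porin-deficient, β-lactamase-expressing E. aerogenes EA289 is grown in Luria Bertani broth at 37 °C with gentle shaking. An MH broth culture at 10^7 bacteria/mL is spread on MH agar and antibiotic-loaded disks are applied. The inhibition diameter (mm) around each disk is read after 24 h at 37 °C, averaged over three to five experiments.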

Klebsiella aerogenes [3] = assay: Mean lysis diameter of wild type Enterobacter aerogenes EA289 with OmpF by standard disk diffusion method on MH agar; assay type: functional
Procedure, shortened: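 EA289 is transformed with a plasmid encoding wild-type OmpF and grown in LB at 37 °C with gentle shaking, with kanamycin (50 µg/mL) or IPTG (1 mM) as needed to keep the plasmid. OmpF expression level is checked. For the disk diffusion test, MH broth culture (10^7 bacteria/mL) is spread on MH agar with antibiotic disks. Zone diameter (mm) is read after 24 h at 37 °C, mean of 3–5 experiments.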

Klebsiella aerogenes [4] = assay: Mean lysis diameter was measured against Enterobacter aerogenes EA289 with D121A mutation by standard disk diffusion method on MH agar; assay type: functional; procedure, shortened: as §1
Escherichia coli [5] = assay: Bacterial susceptibility induced by D113 mutation in Escherichia coli OmpF; assay type: functional, organism-based; procedure, shortened: as §1
Escherichia coli [6] = assay: Bacterial susceptibility induced by D121 mutation in Escherichia coli OmpF; assay type: functional, organism-based; procedure, shortened: as §1

CC(C)(O/N=C(\C(=O)N[C@@H]1C(=O)N2C(C(=O)[O-])=C(C[n+]3ccccc3)CS[C@H]12)c1csc(N)n1)C(=O)O [CEFTAZIDIME]
Lysis diameter (Klebsiella aerogenes [1]): 20 mm | Lysis diameter (Klebsiella aerogenes [2]): 8 mm | Lysis diameter (Klebsiella aerogenes [3]): 11 mm | Lysis diameter (Klebsiella aerogenes [4]): 15 mm

CO/N=C(\C(=O)N[C@@H]1C(=O)N2C(C(=O)[O-])=C(C[n+]3cccc4c3CCC4)CS[C@H]12)c1csc(N)n1 [CEFPIROME]
Lysis diameter (Klebsiella aerogenes [1]): 31 mm | Lysis diameter (Klebsiella aerogenes [2]): 19 mm | Lysis diameter (Klebsiella aerogenes [3]): 26 mm | Lysis diameter (Klebsiella aerogenes [4]): 31 mm

CO/N=C(\C(=O)N[C@@H]1C(=O)N2C(C(=O)[O-])=C(C[N+]3(C)CCCC3)CS[C@H]12)c1csc(N)n1 [CEFEPIME]
Lysis diameter (Klebsiella aerogenes [1]): 30 mm | Lysis diameter (Klebsiella aerogenes [2]): 19 mm | Susceptibility (Escherichia coli [5]): +/- | Lysis diameter (Klebsiella aerogenes [3]): 27 mm | Susceptibility (Escherichia coli [6]): +/- | Lysis diameter (Klebsiella aerogenes [4]): 29 mm

CO[C@@]1(NC(=O)Cc2cccs2)C(=O)N2C(C(=O)O)=C(COC(N)=O)CS[C@@H]21 [CEFOXITIN]
Lysis diameter (Klebsiella aerogenes [1]): 16 mm | Lysis diameter (Klebsiella aerogenes [2]): 6 mm | Lysis diameter (Klebsiella aerogenes [3]): 7 mm | Lysis diameter (Klebsiella aerogenes [4]): 12 mm

CO/N=C(\C(=O)N[C@@H]1C(=O)N2C(C(=O)O)=C(COC(C)=O)CS[C@H]12)c1csc(N)n1 [CEFOTAXIME]
Lysis diameter (Klebsiella aerogenes [1]): 23 mm | Lysis diameter (Klebsiella aerogenes [2]): 15 mm | Lysis diameter (Klebsiella aerogenes [3]): 17 mm | Lysis diameter (Klebsiella aerogenes [4]): 18 mm

CC1(C)S[C@@H]2[C@H](NC(=O)[C@H](N)c3ccccc3)C(=O)N2[C@H]1C(=O)O [AMPICILLIN]
Lysis diameter (Klebsiella aerogenes [1]): 16 mm | Lysis diameter (Klebsiella aerogenes [2]): 6 mm | Lysis diameter (Klebsiella aerogenes [3]): 6 mm | Lysis diameter (Klebsiella aerogenes [4]): 7 mm
